# ChEMBL document CHEMBL1221396, “Resveratrol oligomers from Vatica albiramis” (J Nat Prod, 2010)
# Active and inactive are the calls of the source. The rule behind the calls is not given here.
# Columns and labels:
# HFF [1] = assay: Antiinflammatory activity in human foreskin fibroblast assessed as inhibition of IL-1-beta-induced MMP1 production at 1 uM treated for 24 hrs before IL1-beta challenge measured after 24 hrs by Western blot analysis; type: functional, cell-based
# In short: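 Fibroblasts were grown in DMEM with 10% FBS at 37 °C under 5% CO2, seeded at 2 × 10⁵ cells/mL, grown to confluence, and treated for 24 h. Secreted MMP-1 was measured by western blot. Blots were blocked in TBS with 5% skim milk and 0.05% Tween-20 for 1 h at room temperature, incubated with primary antibody overnight at 4 °C, then with HRP secondary antibody for 1 h at room temperature.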
# HFF [2] = assay: Cytotoxicity against human foreskin fibroblast at 1 uM; type: cell-based
Compound,inhibition (HFF [1]),Activity (HFF [2])
Oc1ccc([C@@H]2c3c(O)cc(O)cc3[C@@H]3c4c(cc(O)cc4[C@H]2[C@@H]2c4cc(O)cc5c4[C@@H](c4cc(O)cc(O)c4[C@H]2c2ccc(O)cc2)[C@H](c2ccc(O)cc2)O5)O[C@H]3c2ccc(O)cc2)cc1,Active,Non-toxic
OC[C@H]1O[C@@H](Oc2cc(O)cc([C@@H]3c4c(/C=C/c5ccc(O)cc5)cc(O[C@@H]5O[C@H](CO)[C@@H](O)[C@H](O)[C@H]5O)cc4O[C@H]3c3ccc(O)cc3)c2)[C@H](O)[C@@H](O)[C@@H]1O,inactive,–
Oc1ccc(/C=C/c2cc(O)cc3c2[C@@H](c2cc(O)cc(O)c2)[C@H](c2ccc(O)cc2)O3)cc1,inactive,–
Oc1ccc(/C=C\c2cc(O)cc3c2[C@@H](c2cc(O)cc(O)c2)[C@H](c2ccc(O)cc2)O3)cc1,inactive,–
Oc1ccc([C@H]2c3c(O)cc(O)cc3[C@@H]3c4c(cc(O)cc4[C@H]2O)O[C@H]3c2ccc(O)cc2)cc1,inactive,–
Oc1ccc([C@H]2c3c(O)cc4c(c3[C@@H]3[C@@H](c5ccc(O)cc5)c5c(O)cc6c(c5[C@H]23)[C@@H](c2cc(O)cc(O)c2)[C@H](c2ccc(O)cc2)O6)[C@@H](c2cc(O)cc(O)c2)[C@H](c2ccc(O)cc2)O4)cc1 [STENOPHYLLOL C],Active,Non-toxic
OC[C@H]1O[C@@H](Oc2cc3c4c(c2)[C@@H]([C@@H]2c5cc(O)cc6c5[C@@H](c5cc(O)cc(O)c5[C@H]2c2ccc(O)cc2)[C@H](c2ccc(O)cc2)O6)[C@H](c2ccc(O)cc2)c2c(O)cc(O)cc2[C@H]4[C@H](c2ccc(O)cc2)O3)[C@H](O)[C@@H](O)[C@@H]1O [VATALBINOSIDE A],Active,Non-toxic
Oc1ccc([C@@H]2c3c(O)cc(O)cc3[C@@H]3c4c(cc(O)cc4[C@H]2[C@@H]2c4cc(O)c([C@@H](c5ccc(O)cc5)[C@@H]5c6c(c(O)cc7c6[C@@H](c6cc(O)cc(O)c6)[C@H](c6ccc(O)cc6)O7)[C@H](c6cc(O)cc7c6[C@H](c6cc(O)cc(O)c6)[C@@H](c6ccc(O)cc6)O7)[C@H]5c5ccc(O)cc5)c5c4[C@@H](c4cc(O)cc(O)c4[C@H]2c2ccc(O)cc2)[C@H](c2ccc(O)cc2)O5)O[C@H]3c2ccc(O)cc2)cc1 [VATERIAPHENOL A],Active,Non-toxic
Oc1ccc([C@@H]2c3c(O)cc4c(c3[C@@H]3c5c(O)cc6c(c5[C@H]2[C@H]3c2ccc(O)cc2)[C@@H](c2cc(O)cc(O)c2)[C@H](c2ccc(O)cc2)O6)[C@@H](c2cc(O)cc(O)c2)[C@H](c2ccc(O)cc2)O4)cc1 [VATICANOL C],Active,Non-toxic
Oc1ccc([C@@H]2c3c(O)cc(O)cc3[C@@H]3c4c(cc(O)c5c4[C@@H]2[C@H](c2ccc(O)cc2)[C@H]5c2cc(O)cc4c2[C@@H](c2cc(O)cc(O)c2)[C@H](c2ccc(O)cc2)O4)O[C@H]3c2ccc(O)cc2)cc1 [Vaticanol B],Active,Non-toxic
